Measurements published in ChEMBL document CHEMBL1153140, “Piperidyl amides as novel, potent and orally active mGlu5 receptor antagonists with anxiolytic-like activity” (Bioorg Med Chem Lett, 2010).
Converted amounts (≈) assume the structure as drawn. The source made the active and inactive calls. The rule behind the calls is not given here.

What was measured:
[1] = target: T1, Metabotropic glutamate receptor 5 (Homo sapiens, UniProt P41594); experiment: Antagonist activity at human mGluR5 assessed as inhibition of glutamate-induced elevation of intracellular calcium concentration; format: functional, cell-based
[2] = target: T1, Metabotropic glutamate receptor 5; experiment: Antagonist activity at human mGluR5 assessed as inhibition of quisqualate-induced intracellular inositol phosphate accumulation; format: functional, cell-based
[3] = Aqueous solubility at pH 6.8; format: physicochemical
In short: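 Solubility measured at pH 6.8 by a dissolution template potentiometric titration approach, expressed in mg/L.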

[4] = Intrinsic clearance in human liver microsomes; format: ADME, Microsome
[5] = Intrinsic clearance in rat liver microsomes; format: ADME, Microsome
Rattus norvegicus [6] = experiment: Anxiolytic-like activity in water-deprived rat assessed as increase in electrical shock-stimulated lick at 3 mg/kg, po administered 1 hr before test by Vogel conflict test; format: functional, organism-based; design: dose 3 mg/kg
Rattus norvegicus [7] = species on record: Rattus norvegicus; experiment: Anxiolytic-like activity in rat assessed as reduction in electric foot shock-induced fear-potentiation startle; format: functional, organism-based
In short: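 Rats fear-conditioned by 20 pairings of light (5 s) with footshock (0.5 mA, 0.5 s) on two successive days. On day 3, oral dosing (3–30 mg/kg, n = 10/group). 1 h later, startle to a noise burst measured with and without light, 12 presentations each; FPS taken as the difference. Multifactorial ANOVA with Dunnett post-hoc.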

Brain = experiment: Drug level in rat brain at 2 mg/kg; format: ADME, organism-based; design: dose 2 mg/kg; settings: in vivo
In short: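 In a fear-potentiated startle run at 0.08–30 mg/kg po, rats were sacrificed immediately after testing. Brains were removed and drug concentration measured by HPLC, reported as mean ± SEM per dose group.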

[8] = target: Metabotropic glutamate receptor 1 (Homo sapiens, UniProt Q13255); experiment: Inhibition of human mGluR1
[9] = target: Metabotropic glutamate receptor 2 (Homo sapiens, UniProt Q14416); experiment: Inhibition of human mGluR2
[10] = target: Metabotropic glutamate receptor 7 (Homo sapiens, UniProt Q14831); experiment: Inhibition of human mGluR7
Glutamate NMDA receptor = experiment: Displacement of radioligand from glutamate and glycine binding site of NMDA receptor in rat brain membrane; format: cell membranes
In short: (§1)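 Radioligand displacement in rat brain membranes: AMPA (glutamate site), kainate (glutamate site) and NMDA (glutamate and glycine sites).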

[11] = Displacement of radioligand from glutamate binding site of AMPA receptor in rat brain membrane; format: cell membranes; in short: as §1
[12] = Displacement of radioligand from glutamate binding site of kinate receptor in rat brain membrane; format: cell membranes; in short: as §1
[13] = Second elimination Half life in Sprague-Dawley rat at 10 umol/kg, iv; format: ADME, organism-based; settings: in vivo, read-out: beta t1/2 (converted)
In short: (§2)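 Single iv bolus of 10 µmol/kg in Sprague-Dawley rats, n = 3 per group. Plasma concentration-time profile analysed for AUC, clearance, first and second elimination half-lives, MRT and Vss. Brain/plasma AUC ratio also determined.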

[14] = target: Metabotropic glutamate receptor 5 (Rattus norvegicus, UniProt P31424); experiment: Displacement of [3H]ABP688 from mGluR5 in rat brain cortex; format: tissue-based
[15] = target: T1, Metabotropic glutamate receptor 5; experiment: Displacement of [3H]ABP688 from human recombinant mGluR5 expressed in CHO cells; format: cell-based
[16] = Cmax in Sprague-Dawley rat at 30 umol/kg, po; format: ADME, organism-based; design: dose 30 umol/kg, route oral; settings: in vivo
In short: (§3)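 Sprague-Dawley rats (n = 3/group) dosed orally once at 30 µmol/kg. Plasma Cmax, Tmax and AUC determined.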

[17] = Tmax in Sprague-Dawley rat at 30 umol/kg, po; format: ADME, organism-based; settings: in vivo; in short: as §3
[18] = AUC in Sprague-Dawley rat at 30 umol/kg, po; format: ADME, organism-based; settings: plasma; in short: as §3
[19] = Oral bioavailability in Sprague-Dawley rat at 30 umol/kg; format: ADME, organism-based; settings: in vivo; in short: as §3
[20] = Ratio of drug level in brain to plasma in Sprague-Dawley rat at 30 umol/kg, po; format: ADME
In short: (§4)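 Single-dose pharmacokinetic study in Sprague-Dawley rats, n = 3 per group, given one oral or one iv bolus dose. Drug concentrations were followed over time in plasma and brain. The ratio is the brain AUC divided by the plasma AUC.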

[21] = First elimination Half life in Sprague-Dawley rat at 10 umol/kg, iv; format: ADME, organism-based; settings: in vivo, read-out: beta t1/2 (converted); in short: as §2
[22] = Mean retention time in Sprague-Dawley rat at 10 umol/kg, iv; format: ADME, organism-based; settings: in vivo; in short: as §2
[23] = Clearance in Sprague-Dawley rat at 10 umol/kg, iv; format: ADME, organism-based; settings: in vivo; in short: as §2
[24] = Volume of distribution at steady state in Sprague-Dawley rat at 10 umol/kg, iv; format: ADME, organism-based; settings: in vivo, read-out: Vdss; in short: as §2
[25] = AUC in Sprague-Dawley rat at 10 umol/kg, iv; format: ADME, organism-based; settings: plasma; in short: as §2
[26] = Ratio of drug level in brain to plasma in Sprague-Dawley rat at 10 umol/kg, iv; format: ADME; in short: as §4
Mus musculus = experiment: Anxiolytic-like activity in mouse assessed as reduction of stress-induced hyperthermia at 3 to 10 mg/kg, po; format: functional, organism-based
Rattus norvegicus [27] = experiment: Anxiolytic-like activity in water-deprived rat assessed as increase in electrical shock-stimulated lick at 10 to 30 mg/kg, po administered 1 hr before test by Vogel conflict test; format: functional, organism-based

T1 sequence (P41594 whole entry): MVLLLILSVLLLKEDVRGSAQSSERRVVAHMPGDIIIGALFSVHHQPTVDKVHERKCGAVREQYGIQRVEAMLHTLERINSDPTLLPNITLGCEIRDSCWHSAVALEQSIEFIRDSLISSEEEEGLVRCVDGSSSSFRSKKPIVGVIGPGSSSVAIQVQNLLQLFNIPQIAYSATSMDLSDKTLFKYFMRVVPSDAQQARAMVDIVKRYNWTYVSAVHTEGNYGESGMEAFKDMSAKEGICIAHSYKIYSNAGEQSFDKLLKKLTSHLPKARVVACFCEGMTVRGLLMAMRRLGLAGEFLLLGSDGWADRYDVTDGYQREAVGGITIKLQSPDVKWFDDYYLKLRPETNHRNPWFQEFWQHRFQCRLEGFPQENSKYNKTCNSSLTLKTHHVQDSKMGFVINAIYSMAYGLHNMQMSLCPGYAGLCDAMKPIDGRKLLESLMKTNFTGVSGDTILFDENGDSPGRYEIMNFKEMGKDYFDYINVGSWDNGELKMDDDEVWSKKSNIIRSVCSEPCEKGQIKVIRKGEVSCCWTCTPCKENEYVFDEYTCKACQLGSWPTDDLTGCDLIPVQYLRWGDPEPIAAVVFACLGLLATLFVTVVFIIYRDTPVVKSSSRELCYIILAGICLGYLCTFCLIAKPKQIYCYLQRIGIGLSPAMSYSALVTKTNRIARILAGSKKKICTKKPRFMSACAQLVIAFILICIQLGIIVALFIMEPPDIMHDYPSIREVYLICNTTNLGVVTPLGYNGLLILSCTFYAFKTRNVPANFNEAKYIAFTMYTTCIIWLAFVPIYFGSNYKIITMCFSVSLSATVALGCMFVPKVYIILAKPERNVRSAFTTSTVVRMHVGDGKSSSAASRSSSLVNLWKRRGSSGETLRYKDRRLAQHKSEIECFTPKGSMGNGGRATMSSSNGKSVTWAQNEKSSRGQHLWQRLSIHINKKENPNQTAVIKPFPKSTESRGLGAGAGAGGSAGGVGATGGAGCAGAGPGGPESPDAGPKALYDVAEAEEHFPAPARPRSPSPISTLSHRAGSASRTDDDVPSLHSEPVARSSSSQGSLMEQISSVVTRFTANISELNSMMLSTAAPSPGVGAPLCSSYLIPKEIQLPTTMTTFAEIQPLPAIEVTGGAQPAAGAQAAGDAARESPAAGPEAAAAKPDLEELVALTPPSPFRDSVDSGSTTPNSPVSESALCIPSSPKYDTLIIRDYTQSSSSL
Sequence of Metabotropic glutamate receptor 1 (Q13255 whole entry): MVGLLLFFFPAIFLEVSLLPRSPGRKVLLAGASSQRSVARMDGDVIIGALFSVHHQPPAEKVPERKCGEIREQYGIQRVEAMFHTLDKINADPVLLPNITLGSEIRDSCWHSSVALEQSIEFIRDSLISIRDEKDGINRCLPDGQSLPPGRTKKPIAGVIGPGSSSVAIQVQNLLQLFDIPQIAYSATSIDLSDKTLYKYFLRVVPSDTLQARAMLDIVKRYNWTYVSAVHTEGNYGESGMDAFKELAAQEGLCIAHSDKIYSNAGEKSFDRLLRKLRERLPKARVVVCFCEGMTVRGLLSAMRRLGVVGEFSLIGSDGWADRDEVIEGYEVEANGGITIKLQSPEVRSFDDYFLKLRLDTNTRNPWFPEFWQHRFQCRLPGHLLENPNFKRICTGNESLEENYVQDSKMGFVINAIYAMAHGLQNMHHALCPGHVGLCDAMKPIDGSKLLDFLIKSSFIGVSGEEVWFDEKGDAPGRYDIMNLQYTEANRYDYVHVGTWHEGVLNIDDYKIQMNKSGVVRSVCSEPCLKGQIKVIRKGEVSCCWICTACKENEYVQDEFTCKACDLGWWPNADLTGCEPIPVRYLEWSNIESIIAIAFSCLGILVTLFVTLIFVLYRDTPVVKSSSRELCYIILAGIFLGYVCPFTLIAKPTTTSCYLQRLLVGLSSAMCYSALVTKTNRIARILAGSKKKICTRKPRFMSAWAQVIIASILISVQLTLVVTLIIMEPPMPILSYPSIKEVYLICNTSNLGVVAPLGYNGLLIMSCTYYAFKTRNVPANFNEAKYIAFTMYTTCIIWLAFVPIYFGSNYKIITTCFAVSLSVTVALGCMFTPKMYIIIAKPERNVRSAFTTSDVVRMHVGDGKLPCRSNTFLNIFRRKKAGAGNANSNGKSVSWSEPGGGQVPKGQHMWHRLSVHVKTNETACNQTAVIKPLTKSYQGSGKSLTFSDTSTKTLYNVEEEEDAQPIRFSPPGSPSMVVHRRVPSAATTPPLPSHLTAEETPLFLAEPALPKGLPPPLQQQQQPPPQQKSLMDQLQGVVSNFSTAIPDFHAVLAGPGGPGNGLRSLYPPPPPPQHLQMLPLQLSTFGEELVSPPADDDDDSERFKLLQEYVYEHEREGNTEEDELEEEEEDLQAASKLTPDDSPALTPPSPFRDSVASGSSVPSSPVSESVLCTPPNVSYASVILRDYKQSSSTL
Sequence of Metabotropic glutamate receptor 5 (Rattus norvegicus, UniProt P31424) (P31424 whole entry): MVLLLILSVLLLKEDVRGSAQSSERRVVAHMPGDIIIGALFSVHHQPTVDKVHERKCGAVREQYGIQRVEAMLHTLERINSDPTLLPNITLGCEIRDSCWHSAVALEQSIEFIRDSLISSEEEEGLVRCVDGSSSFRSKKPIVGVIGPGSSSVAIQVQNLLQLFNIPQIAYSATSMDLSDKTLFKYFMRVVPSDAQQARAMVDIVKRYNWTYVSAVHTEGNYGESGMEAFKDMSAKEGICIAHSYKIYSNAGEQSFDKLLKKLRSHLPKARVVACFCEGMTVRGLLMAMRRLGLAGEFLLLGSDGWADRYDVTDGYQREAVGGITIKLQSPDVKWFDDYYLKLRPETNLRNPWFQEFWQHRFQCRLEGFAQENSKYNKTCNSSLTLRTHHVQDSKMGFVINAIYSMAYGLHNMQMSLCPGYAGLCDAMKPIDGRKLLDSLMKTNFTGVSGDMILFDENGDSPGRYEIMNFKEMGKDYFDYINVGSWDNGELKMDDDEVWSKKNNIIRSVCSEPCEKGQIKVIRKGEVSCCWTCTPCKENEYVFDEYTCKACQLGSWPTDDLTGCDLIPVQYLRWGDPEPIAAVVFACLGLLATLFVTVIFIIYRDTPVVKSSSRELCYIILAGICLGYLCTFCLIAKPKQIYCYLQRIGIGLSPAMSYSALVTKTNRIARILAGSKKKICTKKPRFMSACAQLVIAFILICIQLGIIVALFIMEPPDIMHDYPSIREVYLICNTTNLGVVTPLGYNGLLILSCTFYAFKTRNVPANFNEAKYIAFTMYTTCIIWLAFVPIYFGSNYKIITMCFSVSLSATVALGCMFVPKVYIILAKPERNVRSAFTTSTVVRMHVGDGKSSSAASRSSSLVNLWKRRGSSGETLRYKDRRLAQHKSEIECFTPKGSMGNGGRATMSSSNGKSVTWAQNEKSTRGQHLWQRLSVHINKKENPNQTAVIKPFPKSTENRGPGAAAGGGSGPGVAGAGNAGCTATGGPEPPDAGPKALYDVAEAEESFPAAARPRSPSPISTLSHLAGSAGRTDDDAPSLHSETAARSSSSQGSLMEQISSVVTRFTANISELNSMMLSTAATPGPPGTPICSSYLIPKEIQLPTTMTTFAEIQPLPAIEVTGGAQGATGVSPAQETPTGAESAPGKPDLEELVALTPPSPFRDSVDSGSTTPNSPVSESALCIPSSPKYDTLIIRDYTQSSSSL
Sequence of Metabotropic glutamate receptor 7 (Q14831 whole entry): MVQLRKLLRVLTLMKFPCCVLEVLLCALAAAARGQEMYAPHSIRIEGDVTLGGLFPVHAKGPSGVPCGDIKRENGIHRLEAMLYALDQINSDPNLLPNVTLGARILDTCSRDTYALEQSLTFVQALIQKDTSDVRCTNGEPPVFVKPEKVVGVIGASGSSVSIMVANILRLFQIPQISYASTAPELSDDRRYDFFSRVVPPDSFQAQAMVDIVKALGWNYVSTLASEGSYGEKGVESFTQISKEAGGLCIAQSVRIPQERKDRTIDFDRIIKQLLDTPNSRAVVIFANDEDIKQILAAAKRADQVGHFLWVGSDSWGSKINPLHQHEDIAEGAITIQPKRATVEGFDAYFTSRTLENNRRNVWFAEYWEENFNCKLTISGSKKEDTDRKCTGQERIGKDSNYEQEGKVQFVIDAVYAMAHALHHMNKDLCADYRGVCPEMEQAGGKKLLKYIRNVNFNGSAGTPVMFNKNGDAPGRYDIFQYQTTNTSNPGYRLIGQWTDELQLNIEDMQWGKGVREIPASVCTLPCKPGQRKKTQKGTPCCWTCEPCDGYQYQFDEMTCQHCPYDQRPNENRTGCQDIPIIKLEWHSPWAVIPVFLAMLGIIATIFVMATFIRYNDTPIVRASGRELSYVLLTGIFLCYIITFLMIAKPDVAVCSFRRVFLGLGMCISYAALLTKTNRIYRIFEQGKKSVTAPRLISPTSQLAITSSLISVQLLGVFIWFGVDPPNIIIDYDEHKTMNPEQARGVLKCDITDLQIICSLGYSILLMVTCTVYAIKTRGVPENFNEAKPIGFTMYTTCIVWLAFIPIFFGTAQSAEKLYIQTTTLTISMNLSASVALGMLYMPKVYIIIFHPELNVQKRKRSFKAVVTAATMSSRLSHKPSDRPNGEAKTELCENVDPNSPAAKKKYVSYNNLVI

CC1CCCN(C(=O)c2cnc(Nc3ccc(Cl)cc3)c(Cl)c2)C1 (configuration not stated)
IC50 [1]: 95 nM

O=C(c1ccc(NC2CCCCC2)nc1)N1CCCCC1
IC50 [1]: > 10000 nM

O=C(c1ccc(Nc2ccc(Cl)cn2)nc1)N1CCCCC1
IC50 [1]: 10000 nM

CC1CCCN(C(=O)c2cc(Nc3ccc(Cl)cc3)[nH]n2)C1 (configuration not stated)
IC50 [1]: > 10000 nM

CCCCC1CCCCN1C(=O)c1cnc(Nc2ccc(C)nc2)c(Cl)c1 (racemic)
IC50 [1]: 136 nM | IC50 [2]: 5 nM | solubility [3]: < 3 µg/mL | microsomal CLint [4]: 227 µL/min/mg | microsomal CLint [5]: 637 µL/min/mg

CC1CCCN(C(=O)c2ccc(Nc3ccc(Cl)cc3)nc2)C1 (racemic)
IC50 [1]: 530 nM

COc1ccc(Nc2ccc(C(=O)N3CCCCC3)cn2)cc1
IC50 [1]: 1800 nM

Cc1ccc(Nc2ncc(C(=O)N3CCCC[C@H]3C)cc2Cl)cn1
IC50 [1]: 240 nM | IC50 [2]: 430 nM | solubility [3]: 216 µg/mL (≈ 626 µM) | microsomal CLint [4]: 44 µL/min/mg | microsomal CLint [5]: 73 µL/min/mg

Cc1ccc(Nc2ncc(C(=O)N3CCCCC3)cc2Cl)cn1
solubility [3]: 150 µg/mL (≈ 453 µM) | microsomal CLint [4]: 33 µL/min/mg | microsomal CLint [5]: 48 µL/min/mg

Cc1ccc(Nc2ccc(C(=O)N3CCCCC3)cn2)cn1
IC50 [1]: 420 nM

CC[C@H]1CCCCN1C(=O)c1cnc(Nc2ccc(C)nc2)c(Cl)c1
IC50 [1]: 390 nM | IC50 [2]: 360 nM | solubility [3]: 56 µg/mL (≈ 156 µM) | microsomal CLint [4]: 216 µL/min/mg | microsomal CLint [5]: 190 µL/min/mg

O=C(c1ccc(Nc2ccc(Cl)cc2)nc1)N1CCCCCC1
IC50 [1]: 250 nM

Cc1ccc(Nc2ccc(C(=O)N3CCCCC3)cn2)cc1
IC50 [1]: 2300 nM

COc1cc(C(=O)N2CCCCC2)cnc1Nc1ccc(Cl)cc1
IC50 [1]: 2100 nM

CCCC1CCCCN1C(=O)c1cnc(Nc2ccc(C)nc2)c(Cl)c1 (racemic)
IC50 [1]: 90 nM | IC50 [2]: 16 nM | solubility [3]: < 3 µg/mL | microsomal CLint [4]: 224 µL/min/mg | microsomal CLint [5]: 885 µL/min/mg

O=C(c1ccc(Nc2ccccc2)nc1)N1CCCCC1
IC50 [1]: 10000 nM

CC[C@@H]1CCCCN1C(=O)c1cnc(Nc2ccc(C)nc2)c(Cl)c1
Activity (Rattus norvegicus [6]): inactive | Activity (Rattus norvegicus [7]): Dose-dependent effect | Drug uptake (Brain): 127 pmol/g | IC50 [8]: > 10000 nM | IC50 [9]: > 10000 nM | IC50 [10]: > 10000 nM | IC50 (Glutamate NMDA receptor): > 10000 nM | IC50 [11]: > 10000 nM | IC50 [12]: > 10000 nM | half-life [13]: 54 min | Ki [14]: 30 nM | IC50 [1]: 32 nM | IC50 [2]: 36 nM | solubility [3]: 58 µg/mL (≈ 162 µM) | microsomal CLint [4]: 89 µL/min/mg | microsomal CLint [5]: 87 µL/min/mg | Ki [15]: 38 nM | Cmax [16]: 1230 nM | Tmax [17]: 15 min | AUC [18]: 7.23 µM·h | bioavailability [19]: 54% | Kp [20]: 1.3 | half-life [21]: 18 min | MRT [22]: 54 min | clearance [23]: 37.2 mL/min/kg | Vd [24]: 2 L/kg | AUC [25]: 4.48 µM·h | Kp [26]: 1.36 | Activity (Mus musculus): Active | Activity (Rattus norvegicus [27]): Active

CN(c1ccc(Cl)cc1)c1ccc(C(=O)N2CCCCC2)cn1
IC50 [1]: > 10000 nM

CC[C@H]1CCCN(C(=O)c2cnc(Nc3ccc(C)nc3)c(Cl)c2)C1
solubility [3]: < 3 µg/mL | microsomal CLint [4]: 174 µL/min/mg | microsomal CLint [5]: 687 µL/min/mg

Cc1cccc(Nc2ccc(C(=O)N3CCCCC3)cn2)n1
IC50 [1]: > 10000 nM

O=C(c1cnc(Nc2ccc(Cl)cc2)cn1)N1CCCCC1
IC50 [1]: > 10000 nM

CC[C@@H]1CCCN(C(=O)c2cnc(Nc3ccc(C)nc3)c(Cl)c2)C1
solubility [3]: 95 µg/mL (≈ 265 µM) | microsomal CLint [4]: 322 µL/min/mg | microsomal CLint [5]: 643 µL/min/mg

CC1CCCN(C(=O)c2ccc(Nc3ccc(Cl)cc3)nn2)C1 (configuration not stated)
IC50 [1]: 720 nM

O=C(c1ccc(Nc2ccc(Cl)cc2)nc1)N1CCCC1
IC50 [1]: 5400 nM

CCC1CCCN(C(=O)c2cnc(Nc3ccc(C)nc3)c(Cl)c2)C1 (racemic)
solubility [3]: 15 µg/mL (≈ 41.8 µM) | microsomal CLint [4]: 171 µL/min/mg | microsomal CLint [5]: 417 µL/min/mg

O=C(c1ccc(Nc2ccc(Cl)c(Cl)c2)nc1)N1CCCCC1
IC50 [1]: > 10000 nM

O=C(c1ccc(Nc2ccc(Cl)cc2)nc1)N1CCCCC1
IC50 [1]: 310 nM

O=C(c1ccc(Nc2cccc(Cl)c2)nc1)N1CCCCC1
IC50 [1]: > 10000 nM

CC1CCN(C(=O)c2ccc(Nc3ccc(Cl)cc3)nc2)CC1
IC50 [1]: 2300 nM

CCC1CCCCN1C(=O)c1cnc(Nc2ccc(C)nc2)c(Cl)c1 (racemic)
IC50 [1]: 110 nM | IC50 [2]: 90 nM | solubility [3]: 122 µg/mL (≈ 340 µM) | microsomal CLint [4]: 138 µL/min/mg | microsomal CLint [5]: 220 µL/min/mg

Cc1ccc(Nc2ncc(C(=O)N3CCCC[C@@H]3C)cc2Cl)cn1
IC50 [1]: 1400 nM | solubility [3]: 499 µg/mL (≈ 1450 µM) | microsomal CLint [4]: 39 µL/min/mg | microsomal CLint [5]: 68 µL/min/mg

O=C(c1ccc(Nc2ccc(Cl)cc2)nc1)N1CCCCCCC1
IC50 [1]: 2300 nM

O=C(c1ccc(Nc2ccccc2Cl)nc1)N1CCCCC1
IC50 [1]: > 10000 nM

CCN(CC)C(=O)c1ccc(Nc2ccc(Cl)cc2)nc1
IC50 [1]: 460 nM

O=C(NC1CCCCC1)c1ccc(Nc2ccc(Cl)cc2)nc1
IC50 [1]: > 10000 nM

Cc1ccc(Nc2ncc(C(=O)N3CCCC(C)C3)cc2Cl)cn1 (racemic)
microsomal CLint [4]: 60 µL/min/mg | microsomal CLint [5]: 38 µL/min/mg

CC1CCCN(C(=O)c2ccc(Nc3ccc(Cl)cc3)cc2)C1 (configuration not stated)
IC50 [1]: 1600 nM

O=C(c1ccc(Nc2ccc(F)cc2)nc1)N1CCCCC1
IC50 [1]: 2300 nM

CC1CCCCN1C(=O)c1ccc(Nc2ccc(Cl)cc2)nc1 (racemic)
IC50 [1]: 430 nM

CC1CCCN(C(=O)c2ccc(Oc3ccc(Cl)cc3)nc2)C1 (configuration not stated)
IC50 [1]: > 10000 nM

CC1CCCN(C(=O)c2cnc(Nc3ccc(Cl)cc3)nc2)C1 (configuration not stated)
IC50 [1]: 980 nM
